{"source": "ChEMBL document CHEMBL1138476", "about": "(J Med Chem, 2009)", "key": {"Canis familiaris [1]": {"tested_on": "Canis familiaris", "test": "Effect on respiratory function in spontaneously breathing mongrel dog assessed as change in tidal volume at 5 mg/kg after intravenous infusion for 60 mins (RVb= 13.0+/-10.3 %)", "type": "functional, Canis lupus familiaris"}, "Canis familiaris [2]": {"tested_on": "Canis familiaris", "test": "Effect on respiratory function in spontaneously breathing mongrel dog assessed as change in intrapleural pressure at 5 mg/kg after intravenous infusion for 30 mins (RVb= -90.8+/-103 %)", "type": "functional, Canis lupus familiaris"}, "Rattus norvegicus [3]": {"tested_on": "Rattus norvegicus", "test": "Effect on acute renal function in rat assessed as change in urine sodium level per 100 gm body weight at 30 mg/kg, po (RVb= 49.9+/-3.1 mg/dl)", "type": "functional"}, "Rattus norvegicus [4]": {"tested_on": "Rattus norvegicus", "test": "Ex vivo receptor occupancy of CRF receptor in rat brain at 30 mg/kg, po by [125I]sauvagine binding and autoradiography relative to control", "type": "functional", "summary_of_the_method": "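Rats were given 0.3, 1, 3, 10 or 30 mg/kg po in 0.25% Methocel 60 min before sacrifice. Brains were removed, sectioned and frozen at −80 °C. Ex vivo CRF receptor binding gave occupancy relative to vehicle-treated rats, reported as mean ± SEM.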"}, "Canis familiaris [5]": {"tested_on": "Canis familiaris", "test": "Effect on respiratory function in spontaneously breathing mongrel dog assessed as change in pulmonary compliance at 5 mg/kg after intravenous infusion for 60 mins (RVb= -4.8+/-[…])", "type": "functional, Canis lupus familiaris"}, "Rattus norvegicus [6]": {"tested_on": "Rattus norvegicus", "test": "Effect on acute renal function in rat assessed as change in urine potassium level per 100 gm body weight at 30 mg/kg, po (RVb= 60.3+/-11.1 mg/dl)", "type": "functional"}, "Canis familiaris [7]": {"tested_on": "Canis familiaris", "test": "Effect on respiratory function in spontaneously breathing mongrel dog assessed as change in heart rate at 5 mg/kg after intravenous infusion for 15 mins (RVb= -2.3+/-1.7 %)", "type": "functional, Canis lupus familiaris"}, "Canis familiaris [8]": {"tested_on": "Canis familiaris", "test": "Effect on respiratory function in spontaneously breathing mongrel dog assessed as change in peak expiratory flow at 5 mg/kg after intravenous infusion for 6 mins (RVb= 3.6+/-3.7 %)", "type": "functional, Canis lupus familiaris"}, "Canis familiaris [9]": {"tested_on": "Canis familiaris", "test": "Effect on respiratory function in spontaneously breathing mongrel dog assessed as change in respiration rate at 5 mg/kg after intravenous infusion for 6 mins (RVb= -8.3+/-8.3 %)", "type": "functional, Canis lupus familiaris"}, "Canis familiaris [10]": {"tested_on": "Canis familiaris", "test": "Effect on respiratory function in spontaneously breathing mongrel dog assessed as change in minute volume at 5 mg/kg after intravenous infusion for 30 mins (RVb= 1.0+/-9.7 %)", "type": "functional, Canis lupus familiaris"}, "Rattus norvegicus [11]": {"tested_on": "Rattus norvegicus", "test": "Effect on acute renal function in rat assessed as change in osmolality in urine per 100 gm body weight at 30 mg/kg, po (RVb= 325+/-1.9 mg/dl)", "type": "functional"}, "Rattus norvegicus [12]": {"tested_on": "Rattus norvegicus", "test": "Anxiolytic activity in rat assessed as decrease in latency to exit dark chamber at 3 mg/kg, po by defensive withdrawal test relative to untreated control", "type": "functional", "design": "scale not given: the % may be the effect or the level left", "summary_of_the_method": "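Rat defensive withdrawal: latency to leave the dark chamber and explore the open field, maximum 900 s. Dosed orally in 0.25% Methocel 60 min before testing; n = 8 per dose, mean ± SEM. Analysed by Kruskal–Wallis followed by Mann–Whitney U against vehicle.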"}, "Rattus norvegicus [13]": {"tested_on": "Rattus norvegicus", "test": "Effect on acute renal function in rat assessed as change in urine urea level per 100 gm body weight at 30 mg/kg, po (RVb= 321+/-62 mg/dl)", "type": "functional"}, "Rattus norvegicus [14]": {"tested_on": "Rattus norvegicus", "test": "Toxicity in rat assessed as total distance traveled at 1 mg/kg, po after 1 hr by spontaneous locomotor test", "type": "organism-based", "design": "dose 1 mg/kg, route oral", "settings": "in vivo", "summary_of_the_method": "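Spontaneous locomotor activity in rats dosed po in 0.25% Methocel 1 h pretest; doses up to 100 mg/kg. Compared with the vehicle (zero dose) group, mean ± SEM, N = rats.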"}, "[15]": {"biological_target": "T1, Adenosine receptor A1 (Homo sapiens) (UniProt P30542)", "T1 sequence (whole entry)": "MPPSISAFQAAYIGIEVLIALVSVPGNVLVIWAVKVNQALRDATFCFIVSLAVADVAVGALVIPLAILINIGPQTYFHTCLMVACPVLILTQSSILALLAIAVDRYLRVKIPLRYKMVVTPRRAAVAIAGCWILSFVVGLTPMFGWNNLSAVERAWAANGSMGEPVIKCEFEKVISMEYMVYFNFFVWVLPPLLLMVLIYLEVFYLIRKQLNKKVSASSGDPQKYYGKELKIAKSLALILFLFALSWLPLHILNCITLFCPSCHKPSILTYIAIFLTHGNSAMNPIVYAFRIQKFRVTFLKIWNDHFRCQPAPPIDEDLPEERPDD", "test": "Inhibition of ligand binding in adenosine A1 receptor", "design": "scale not given: the % may be the effect or the level left", "summary_of_the_method": "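Screened at 10^-7 and 10^-5 M for binding inhibition. Then run twice in a dose–response format on the cloned rat adenosine A1 receptor expressed in CHO cells to obtain Ki.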"}, "[16]": {"test": "Solubility in ethanol", "type": "physicochemical"}, "[17]": {"biological_target": "T2, Corticotropin-releasing factor-binding protein (Homo sapiens, UniProt P24387)", "T2 sequence (P24387 whole entry)": "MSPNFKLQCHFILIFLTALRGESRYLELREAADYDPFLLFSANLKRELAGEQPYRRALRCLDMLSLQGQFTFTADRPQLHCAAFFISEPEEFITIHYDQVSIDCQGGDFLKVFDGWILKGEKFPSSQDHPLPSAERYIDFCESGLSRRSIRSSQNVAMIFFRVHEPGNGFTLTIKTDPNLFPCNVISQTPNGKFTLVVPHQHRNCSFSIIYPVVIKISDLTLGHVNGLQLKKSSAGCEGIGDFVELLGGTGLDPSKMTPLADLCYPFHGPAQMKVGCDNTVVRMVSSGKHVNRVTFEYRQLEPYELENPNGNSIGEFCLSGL", "test": "Binding affinity to human recombinant CRF binding protein"}, "Canis familiaris [18]": {"tested_on": "Canis familiaris", "test": "Effect on respiratory function in spontaneously breathing mongrel dog assessed as change in tidal volume at 5 mg/kg after intravenous infusion for 6 mins (RVb= 5.8+/-3.8 %)", "type": "functional, Canis lupus familiaris"}, "Canis familiaris [19]": {"tested_on": "Canis familiaris", "test": "Effect on respiratory function in spontaneously breathing mongrel dog assessed as change in mean arterial pressure at 5 mg/kg after intravenous infusion for 60 mins (RVb= 5.1+/-3.5 %)", "type": "functional, Canis lupus familiaris, Artery"}, "Rattus norvegicus [20]": {"tested_on": "Rattus norvegicus", "test": "Toxicity in rat assessed as total distance traveled at 3 mg/kg, po after 1 hr by spontaneous locomotor test", "type": "organism-based", "design": "dose 3 mg/kg, route oral", "settings": "in vivo", "summary_of_the_method": "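Rat spontaneous locomotor activity test with oral dosing in 0.25% Methocel 1 h before testing, at doses up to 100 mg/kg. Values are mean ± SEM, with N rats per group, compared with the vehicle (zero-dose) group.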"}, "Canis familiaris [21]": {"tested_on": "Canis familiaris", "test": "Effect on respiratory function in spontaneously breathing mongrel dog assessed as change in minute volume at 5 mg/kg after intravenous infusion for 60 mins (RVb= -13.4+/-10.7 %)", "type": "functional, Canis lupus familiaris"}, "Rattus norvegicus [22]": {"tested_on": "Rattus norvegicus", "test": "Toxicity in rat assessed as time spent on rotarod at 10 mg/kg, po after 1 hr by rotarod test", "type": "organism-based", "design": "dose 10 mg/kg, route oral", "settings": "in vivo", "summary_of_the_method": "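Rats, n = 8 per dose, dosed po in 0.25% Methocel 1 h before testing, at 0, 1.0, 3.0, 10, 30 and 100 mg/kg. Read-out is time on rotorod (s), mean ± SEM, compared with the vehicle (zero-dose) group.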"}, "[23]": {"test": "Plasma concentration in dog at 3 mg/kg after […]", "type": "ADME, organism-based, Canis lupus familiaris", "design": "dose 3 mg/kg, route intravenous", "settings": "iv"}, "Rattus norvegicus [24]": {"tested_on": "Rattus norvegicus", "test": "Effect on acute renal function in rat assessed as change in urine phosphate level per 100 gm body weight at 30 mg/kg, po (RVb= 8.7+/-2.3 mg/dl)", "type": "functional"}, "Canis familiaris [25]": {"tested_on": "Canis familiaris", "test": "Effect on respiratory function in spontaneously breathing mongrel dog assessed as change in peak expiratory flow at 5 mg/kg after intravenous infusion for 15 mins (RVb= -8.4+/-6.6 %)", "type": "functional, Canis lupus familiaris"}}}
{"smiles": "CC[C@@H](C)Nc1nc(C)nc2c(-c3ccc(OC)nc3C)c(C)nn12", "note": "[PEXACERFONT]", "values": [{"measurement": "Activity", "setting": "Canis familiaris [1]", "result": 11.5, "unit": "%"}, {"measurement": "Activity", "setting": "Canis familiaris [2]", "result": 8.6, "unit": "%"}, {"measurement": "Activity", "setting": "Rattus norvegicus [3]", "result": 58.4, "unit": "mg/dL"}, {"measurement": "Activity", "setting": "Rattus norvegicus [4]", "result": 85, "unit": "%"}, {"measurement": "Activity", "setting": "Canis familiaris [5]", "result": 33.8, "unit": "%"}, {"measurement": "Activity", "setting": "Rattus norvegicus [6]", "result": 32.1, "unit": "mg/dL"}, {"measurement": "Activity", "setting": "Canis familiaris [7]", "result": -2.9, "unit": "%"}, {"measurement": "Activity", "setting": "Canis familiaris [8]", "result": -12.5, "unit": "%"}, {"measurement": "Activity", "setting": "Canis familiaris [9]", "result": 37.5, "unit": "%"}, {"measurement": "Activity", "setting": "Canis familiaris [10]", "result": -30.8, "unit": "%"}, {"measurement": "Activity", "setting": "Rattus norvegicus [11]", "result": 240, "unit": "milliosmole"}, {"measurement": "Activity", "setting": "Rattus norvegicus [12]", "result": 44, "unit": "%"}, {"measurement": "Activity", "setting": "Rattus norvegicus [13]", "result": 166, "unit": "mg/dL"}, {"measurement": "Activity", "setting": "Rattus norvegicus [14]", "result": 4106, "unit": "cm"}, {"measurement": "Activity", "setting": "[15]", "result": 90, "unit": "%"}, {"measurement": "solubility", "setting": "[16]", "result": 300, "unit": "mg/mL"}, {"measurement": "IC50", "setting": "[17]", "result": "> 1000", "unit": "nM"}, {"measurement": "Activity", "setting": "Canis familiaris [18]", "result": -3.5, "unit": "%"}, {"measurement": "Activity", "setting": "Canis familiaris [19]", "result": 4, "unit": "%"}, {"measurement": "Activity", "setting": "Rattus norvegicus [20]", "result": 5639, "unit": "cm"}, {"measurement": "Activity", "setting": "Canis familiaris [21]", "result": -6, "unit": "%"}, {"measurement": "Time", "setting": "Rattus norvegicus [22]", "result": 158, "unit": "s"}, {"measurement": "concentration at 0.5 h", "setting": "[23]", "result": 1290, "unit": "nM"}, {"measurement": "Activity", "setting": "Rattus norvegicus [24]", "result": 4.6, "unit": "mg/dL"}, {"measurement": "Activity", "setting": "Canis familiaris [25]", "result": -0.1, "unit": "%"}]}
